# Measured values taken from ChEMBL document CHEMBL1138975, “Design and synthesis of 4-substituted-8-(2-phenyl-cyclohexyl)-2,8-diaza-spiro[4.5]decan-1-one as a novel class of GlyT1 inhibitors: achieving selectivity against the mu opioid and nociceptin/orphanin FQ peptide (NOP) receptors” (Bioorg Med Chem Lett, 2006).
# pEC50, pIC50: −log10 of the molar value.
# Tests used:
# [1] = target: T1, Sodium- and chloride-dependent glycine transporter 1 (Homo sapiens, UniProt P48067); experiment: Inhibition of [3H]glycine uptake at GlyT1
# T1 sequence (P48067 whole entry): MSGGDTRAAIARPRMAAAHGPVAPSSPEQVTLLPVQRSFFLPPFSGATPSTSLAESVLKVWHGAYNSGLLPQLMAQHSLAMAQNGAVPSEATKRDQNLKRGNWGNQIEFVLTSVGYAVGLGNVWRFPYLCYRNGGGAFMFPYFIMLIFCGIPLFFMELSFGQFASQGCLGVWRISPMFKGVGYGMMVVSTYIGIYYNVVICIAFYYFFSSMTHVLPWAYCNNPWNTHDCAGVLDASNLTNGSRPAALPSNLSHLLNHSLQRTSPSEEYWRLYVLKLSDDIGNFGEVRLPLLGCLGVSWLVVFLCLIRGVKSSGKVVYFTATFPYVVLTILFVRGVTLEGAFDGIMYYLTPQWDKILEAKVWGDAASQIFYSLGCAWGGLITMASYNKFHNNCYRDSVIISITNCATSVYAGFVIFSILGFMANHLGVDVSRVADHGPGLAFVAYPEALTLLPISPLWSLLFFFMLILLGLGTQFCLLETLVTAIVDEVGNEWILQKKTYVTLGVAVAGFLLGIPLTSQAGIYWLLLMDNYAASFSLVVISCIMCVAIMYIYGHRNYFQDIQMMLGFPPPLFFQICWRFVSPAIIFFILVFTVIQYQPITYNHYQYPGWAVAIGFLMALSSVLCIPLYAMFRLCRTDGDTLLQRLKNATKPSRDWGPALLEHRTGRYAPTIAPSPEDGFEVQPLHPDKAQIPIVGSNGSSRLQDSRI
# [2] = target: T2, Sodium- and chloride-dependent glycine transporter 2 (Homo sapiens, UniProt Q9Y345); experiment: Inhibition of [3H]glycine uptake at GlyT2
# T2 sequence (Q9Y345 whole entry): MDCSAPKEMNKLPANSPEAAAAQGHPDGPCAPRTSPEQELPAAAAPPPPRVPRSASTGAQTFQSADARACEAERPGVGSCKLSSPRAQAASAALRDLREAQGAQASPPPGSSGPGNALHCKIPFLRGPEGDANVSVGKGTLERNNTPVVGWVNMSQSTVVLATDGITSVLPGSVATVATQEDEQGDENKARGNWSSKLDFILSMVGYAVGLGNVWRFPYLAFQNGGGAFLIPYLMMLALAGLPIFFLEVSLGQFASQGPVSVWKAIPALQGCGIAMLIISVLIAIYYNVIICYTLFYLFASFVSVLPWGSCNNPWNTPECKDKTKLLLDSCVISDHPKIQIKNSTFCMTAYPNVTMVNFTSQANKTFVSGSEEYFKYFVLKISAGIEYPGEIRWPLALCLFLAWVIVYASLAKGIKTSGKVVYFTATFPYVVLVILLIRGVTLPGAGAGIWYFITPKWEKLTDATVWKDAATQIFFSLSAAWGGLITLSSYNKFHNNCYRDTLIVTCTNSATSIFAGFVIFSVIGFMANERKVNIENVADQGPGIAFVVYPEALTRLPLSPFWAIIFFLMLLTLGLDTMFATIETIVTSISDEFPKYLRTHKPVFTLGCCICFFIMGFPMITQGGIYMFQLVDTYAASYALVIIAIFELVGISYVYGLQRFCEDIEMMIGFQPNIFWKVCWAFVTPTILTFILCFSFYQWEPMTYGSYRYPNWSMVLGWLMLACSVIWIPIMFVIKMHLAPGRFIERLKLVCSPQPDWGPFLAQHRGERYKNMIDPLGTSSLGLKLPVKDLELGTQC
# Nociceptin receptor = Nociceptin receptor (Homo sapiens, UniProt P41146); experiment: Displacement of [3H]NOP from human NOP receptor expressed in HEK293 cells; format: cell-based
# Procedure, shortened: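 Radioligand binding using membranes from HEK293 cells stably (permanently) transfected with human NOP receptor; displacement of [3H]-NOP measured.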
# Nociceptin receptor, sequence (P41146 whole entry): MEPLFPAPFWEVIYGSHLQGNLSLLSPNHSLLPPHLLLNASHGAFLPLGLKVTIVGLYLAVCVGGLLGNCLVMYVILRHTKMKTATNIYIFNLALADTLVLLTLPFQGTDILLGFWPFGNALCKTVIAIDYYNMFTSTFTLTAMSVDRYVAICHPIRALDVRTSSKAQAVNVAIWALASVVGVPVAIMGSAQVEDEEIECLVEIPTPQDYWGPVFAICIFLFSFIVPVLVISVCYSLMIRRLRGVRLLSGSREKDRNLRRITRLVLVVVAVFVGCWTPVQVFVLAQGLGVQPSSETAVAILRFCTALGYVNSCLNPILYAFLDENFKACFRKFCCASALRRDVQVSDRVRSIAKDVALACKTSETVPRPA
smiles,measurement,setting,value
O=C1NC[C@H](c2ccccc2)C12CCN([C@@H]1CCCC[C@@H]1c1ccccc1)CC2,pEC50,[1],5.54
O=C1NC[C@H](c2ccc(F)cc2)C12CCN([C@H]1CCCC[C@H]1c1ccc(F)cc1)CC2,pEC50,[1],5.89
same,pEC50,[2],5.08
COc1ccc(C2CNC(=O)C23CCN(C2CCCCC2c2ccc(F)cc2)CC3)cc1 (stereo unspecified),pEC50,[1],6.95
O=C1NCC(c2ccccc2)C12CCN(C1CCCCC1c1ccccc1)CC2 (stereo unspecified),pIC50,Nociceptin receptor,< 5.00
same,pEC50,[1],6.63
same,pEC50,[2],4.60
O=C1NC[C@H](c2ccc(F)cc2)C12CCN([C@@H]1CCCC[C@@H]1c1ccc(F)cc1)CC2,pIC50,Nociceptin receptor,< 5.00
same,pEC50,[1],7.44
same,pEC50,[2],4.40
O=C1NC[C@@H](c2ccccc2)C12CCN([C@H]1CCCC[C@H]1c1ccccc1)CC2,pIC50,Nociceptin receptor,< 5.00
same,pEC50,[1],6.61
same,pEC50,[2],4.40
O=C1NC[C@@H](c2ccc(F)cc2)C12CCN([C@@H]1CCCC[C@@H]1c1ccc(F)cc1)CC2,pIC50,Nociceptin receptor,< 5.00
same,pEC50,[1],7.37
same,pEC50,[2],4.78
O=C1NC[C@@H](c2ccccc2)C12CCN([C@@H]1CCCC[C@@H]1c1ccccc1)CC2,pEC50,[1],5.55
O=C1NC[C@H](c2ccccc2)C12CCN([C@H]1CCCC[C@H]1c1ccccc1)CC2,pIC50,Nociceptin receptor,< 5.00
same,pEC50,[1],7.21
O=C1NC[C@@H](c2ccc(F)cc2)C12CCN([C@H]1CCCC[C@H]1c1ccc(F)cc1)CC2,pEC50,[1],5.97
same,pEC50,[2],< 4.52
"O=C1NCC(c2ccc(F)cc2)C12CCN(C1CCCCC1c1ccc(C(F)(F)F)cc1)CC2 (single isomer, unassigned; diastereomer 1)",pEC50,[1],5.63
"O=C1NCC(c2ccc(Cl)c(Cl)c2)C12CCN(C1CCCCC1c1ccc(F)cc1)CC2 (single isomer, unassigned; diastereomer 1)",pEC50,[1],6.57
"O=C1NCC(c2ccccc2)C12CCN(C1CCCCC1c1ccc(F)cc1)CC2 (single isomer, unassigned; diastereomer 1)",pEC50,[1],6.78
"COc1ccc(C2CNC(=O)C23CCN(C2CCCCC2c2ccc(C)cc2)CC3)cc1 (single isomer, unassigned; diastereomer 1)",pEC50,[1],5.95
"O=C1NCC(c2ccc(F)cc2)C12CCN(C1CCCCC1c1ccc(C(F)(F)F)cc1)CC2 (single isomer, unassigned; diastereomer 2)",pEC50,[1],6.02
"O=C1NCC(c2ccc(Cl)c(Cl)c2)C12CCN(C1CCCCC1c1ccc(F)cc1)CC2 (single isomer, unassigned; diastereomer 2)",pEC50,[1],5.66
"O=C1NCC(c2ccccc2)C12CCN(C1CCCCC1c1ccc(F)cc1)CC2 (single isomer, unassigned; diastereomer 2)",pEC50,[1],7.32
"COc1ccc(C2CNC(=O)C23CCN(C2CCCCC2c2ccc(C)cc2)CC3)cc1 (single isomer, unassigned; diastereomer 2)",pEC50,[1],4.78
"O=C1NCC(c2ccc(F)cc2)C12CCN(C1CCCCC1c1ccc(C(F)(F)F)cc1)CC2 (single isomer, unassigned; diastereomer 3)",pEC50,[1],6.89
O=C1NCC(c2ccc(F)cc2)C12CCN(C1CCCCC1c1ccc(C(F)(F)F)cc1)CC2 (stereo in doubt),pEC50,[1],7.04
